For 63 compounds, EC50, CC50 and inhibition results are on record in ChEMBL document CHEMBL1127691, “Discovery, synthesis, and bioactivity of bis(heteroaryl)piperazines. 1. A novel class of non-nucleoside HIV-1 reverse transcriptase inhibitors” (J Med Chem, 1994).

Some results are limits rather than exact numbers.

Assay [1] concerns Human immunodeficiency virus 1. In words: Effective antiviral dose required to block the spread of HIV-1D34 infection in human peripheral blood mononuclear cells. The assay is classed as functional. As to conditions: read-out: ED50 (the source's name). Put shortly: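 PBMC (1 × 10^6 cells) infected with HIV-1 D34 inoculum containing 1 ng p24, cultured at 37 °C in 5% CO2. Replication read as supernatant p24 at day 4. ED50 = 50% effective antiviral dose, estimated in some cases.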

Assay [2] in a line: Tested for the drug concentration required to decrease […] infected human peripheral blood mononuclear cell viability compared to uninfected controls. It is filed as functional. The method, boiled down:
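Uninfected and HIV-1 D34-infected PBMC at 37 °C, 5% CO2. Viability taken from mitogen-stimulated cell proliferation. CC50 is the concentration lowering viability relative to uninfected controls; mostly estimated.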

Assay [3] has as its target Human immunodeficiency virus type 1 reverse transcriptase (Human immunodeficiency virus 1) (UniProt Q72547). The experiment in a line: In vitro inhibitory activity against HIV-1 reverse transcriptase at 100 uM. The method, boiled down: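 Recombinant HIV-1 RT (p51/p66 heterodimer, 90–95% pure, 0.0274 μM) with poly(rA) 10 μg/mL and (dT)10 primer 5 μg/mL; 8 μM α-35S-dTTP, 50 mM Tris-HCl pH 8.3, 10 mM MgCl2, 60 mM NaCl, 20 mM DTT, 0.05% NP-40. 37 °C, 15 min; TCA-precipitated label counted on filters. Percent inhibition at 100 μM, mean of at least two determinations.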

Take `CC(C)Nc1ccc(F)cc1N1CCN(C(=O)c2cc3ccccc3[nH]2)CC1`: the EC50 in assay [1] came to 0.1 µM. The cytotoxic concentration (CC50) (as a rule, the concentration at which the toxic effect on the cells reaches its halfway point) in assay [2] was > 100 µM. In addition, the inhibition (in general, the drop in the measured response relative to a control, in per cent) in assay [3] was 77%.

Take `CCNc1cccnc1N1CCN(C(=O)c2ccco2)CC1`: the EC50 in assay [1] was > 10 µM. Moreover, the CC50 in assay [2] was > 100 µM. This compound showed an inhibition in assay [3] of 39%.

Compound `CCNc1cccnc1N1CCN(C(=O)c2cccc3[nH]ccc23)CC1` had an inhibition in assay [3] of 28%.

On to `CCNc1cccnc1N1CCN(C(=O)c2c[nH]c3ccccc23)CC1`, for which the inhibition in assay [3] was 22%.

With `CC(C)Nc1cc(C(F)(F)F)ccc1N1CCN(C(=O)c2cc3ccccc3[nH]2)CC1`, the EC50 in assay [1] was ~1 µM. Also, the half-maximal cytotoxic concentration (CC50) in assay [2] is > 10 µM. The compound also gave an inhibition in assay [3] of 22%.

Turning to `CCNc1cccnc1N1CCN(C(=O)c2ccc[nH]2)CC1`, in assay [1], the EC50 is > 1 µM. Moreover, the half-maximal cytotoxic concentration (CC50) in assay [2] is > 100 µM. For the same compound, the inhibition in assay [3] is 87%.

As for `COc1c(C)cc(CN2CCN(c3ncccc3NC(C)C)CC2)cc1C`, the EC50 in assay [1] was 1 µM. In addition, the CC50 in assay [2] was ~10 µM. The inhibition in assay [3] was found to be 84%.

In assay [3], `O=C(c1cc2ccccc2[nH]1)N1CCN(c2ncccc2[N+](=O)[O-])CC1` yielded an inhibition of 5%.

As to `CCNc1cccnc1N1CCN(C(=O)c2nc3ccccc3[nH]2)CC1`, the EC50 in assay [1] is 10 µM. The CC50 in assay [2] was > 10 µM. Moreover, the inhibition in assay [3] amounted to 69%.

In the case of `Nc1cccnc1N1CCN(C(=O)c2cc3ccccc3[nH]2)CC1`, the EC50 in assay [1] was > 10 µM. The CC50 in assay [2] is > 100 µM. The same compound showed an inhibition in assay [3] of 20%.

With `CNC(=O)c1cccnc1N1CCN(C(=O)c2cc3ccccc3[nH]2)CC1`, the inhibition in assay [3] came to 0%.

As to `CNc1cccnc1N1CCN(C(=O)c2cc3ccccc3[nH]2)CC1`, the EC50 in assay [1] was ~1 µM. Moreover, the 50% cytotoxic concentration (CC50) in assay [2] was > 10 µM. Moreover, the inhibition in assay [3] came out at 85%.

As to `CCNc1cccnc1N1CCN(C(=O)c2cc(C)c(OC)c(C)c2)CC1`, the EC50 in assay [1] stood at 1 µM. For the same compound, in assay [2], the CC50 was > 100 µM. In addition, the inhibition in assay [3] stood at 69%.

With `CCc1ccccc1N1CCN(C(=O)c2cc3ccccc3[nH]2)CC1`, in assay [3], the inhibition worked out at 0%.

In assay [3], `CCNc1cccnc1N1CCN(C(=O)c2cc3ccccc3oc2=O)CC1` showed an inhibition of 16%.

As to `O=C(c1cc2ccccc2[nH]1)N1CCN(c2ncccc2NCC(F)(F)F)CC1`, in assay [1], the EC50 was 1 µM. The cytotoxic concentration (CC50) in assay [2] is > 10 µM. Further, the inhibition in assay [3] was found to be 40%.

On to `CCN(C(C)=O)c1cccnc1N1CCN(C(=O)c2cc3ccccc3[nH]2)CC1`, for which, in assay [3], the inhibition came out at 8%.

Consider `CCC(C)Nc1cccnc1N1CCN(C(=O)c2cc3ccccc3[nH]2)CC1` (centres undefined), for which the EC50 in assay [1] was 0.01 µM. Moreover, the CC50 in assay [2] is > 10 µM. The inhibition in assay [3] is 95%.

Turning to `CCCNc1cccnc1N1CCN(C(=O)c2cc3ccccc3[nH]2)CC1`, in assay [1], the EC50 worked out at 0.1 µM. Also, in assay [2], the 50% cytotoxic concentration (CC50) is > 100 µM. The compound further came in with an inhibition in assay [3] of 64%.

Take `CCNc1cccnc1N1CCN(C(=O)c2cc3ccccc3s2)CC1`: the EC50 in assay [1] is 10 µM. In addition, in assay [2], the CC50 was ~100 µM. Moreover, in assay [3], the inhibition worked out at 50%.

In the case of `CCNc1ccccc1N1CCN(C(=O)c2cc3ccccc3[nH]2)CC1`, the EC50 in assay [1] was 1 µM. For the same compound, the CC50 in assay [2] was > 100 µM. For the same compound, in assay [3], the inhibition is 78%.

Regarding `CC(=O)Nc1cccnc1N1CCN(C(=O)c2cc3ccccc3[nH]2)CC1`, the EC50 in assay [1] is > 10 µM. In assay [2], the half-maximal cytotoxic concentration (CC50) was > 100 µM. In addition, the inhibition in assay [3] amounted to 0%.

As to `CCNc1cccnc1N1CCN(C(=O)c2cc3ccccc3o2)CC1`, in assay [1], the EC50 was found to be 10 µM. For the same compound, the CC50 in assay [2] was > 10 µM. The same compound had an inhibition in assay [3] of 37%.

In assay [3], `CCNc1cccnc1N1CCN(C(=O)c2cnccn2)CC1` registered an inhibition of 0%.

As to `COC(=O)c1cccnc1N1CCN(C(=O)c2cc3ccccc3[nH]2)CC1`, the inhibition in assay [3] came out at 82%.

`CCC(CC)Nc1cccnc1N1CCN(C(=O)c2cc3ccccc3[nH]2)CC1`: the EC50 in assay [1] was found to be 0.1 µM. Further, in assay [2], the CC50 was > 10 µM. The compound further had an inhibition in assay [3] of 82%.

Turning to `CCNc1cccnc1N1CCN(C(=O)c2cc3c(C)c(OC)c(C)c(C)c3[nH]2)CC1`, in assay [1], the EC50 is > 10 µM. In addition, the CC50 in assay [2] is > 10 µM. This compound registered an inhibition in assay [3] of 63%.

As to `CC(C)C(=O)c1cccnc1N1CCN(C(=O)c2cc3ccccc3[nH]2)CC1`, the inhibition in assay [3] came out at 26%.

As to `CCNc1cccnc1N1CCN(C(=O)c2ccc3ccccc3c2)CC1`, the EC50 in assay [1] was determined as 10 µM. Also, the CC50 in assay [2] was > 10 µM. This compound also came in with an inhibition in assay [3] of 74%.

As for `CCN(CC)c1cccnc1N1CCN(C(=O)c2cc3ccccc3[nH]2)CC1`, the EC50 in assay [1] came out at 1 µM. In addition, the CC50 in assay [2] is > 10 µM. Also, the inhibition in assay [3] came to 69%.

Consider `CC(C)Nc1ccccc1N1CCN(C(=O)c2cc3ccccc3[nH]2)CC1`, for which the inhibition in assay [3] is 87%.

As to `O=C(c1cc2ccccc2[nH]1)N1CCN(c2ncccc2NCc2ccccc2)CC1`, the inhibition in assay [3] was found to be 14%.

Turning to `O=C(c1cc2ccccc2[nH]1)N1CCN(c2ncccc2NCC2CC2)CC1`, the EC50 in assay [1] amounted to 0.01 µM. Besides, the half-maximal cytotoxic concentration (CC50) in assay [2] was > 100 µM. In assay [3], this compound had an inhibition of 71%.

`COc1ccc(N2CCN(C(=O)c3cc4ccccc4[nH]3)CC2)c(OC)c1`: the inhibition in assay [3] was determined as 7%.

As to `CC(C)NCc1cccnc1N1CCN(C(=O)c2cc3ccccc3[nH]2)CC1`, the inhibition in assay [3] was 0%.

Consider `CC(C)Nc1cc(F)ccc1N1CCN(C(=O)c2cc3ccccc3[nH]2)CC1`, for which the EC50 in assay [1] amounted to 0.1 µM. Besides, the CC50 in assay [2] is > 10 µM. The compound also had an inhibition in assay [3] of 83%.

`CC(=O)c1cccnc1N1CCN(C(=O)c2cc3ccccc3[nH]2)CC1` yielded an inhibition in assay [3] of 30%.

Turning to `CCNc1cccnc1N1CCN(C(=O)c2nc3ccccc3o2)CC1`, in assay [3], the inhibition stood at 0%.

With `CCOC(=O)c1cccnc1N1CCN(C(=O)c2cc3ccccc3[nH]2)CC1`, the inhibition in assay [3] was 68%.

Take `CCNc1cccnc1N1CCN(C(=O)c2cccs2)CC1`: the EC50 in assay [1] is ~10 µM. The 50% cytotoxic concentration (CC50) in assay [2] is > 100 µM. In assay [3], this compound gave an inhibition of 60%.

Compound `N#Cc1ccccc1N1CCN(C(=O)c2cc3ccccc3[nH]2)CC1` yielded an inhibition in assay [3] of 0%.

In the case of `CCOc1ccccc1N1CCN(Cc2cc(C)c(OC)c(C)c2)CC1`, in assay [3], the inhibition came to 0%.

`N#Cc1cccnc1N1CCN(C(=O)c2cc3ccccc3[nH]2)CC1` showed an inhibition in assay [3] of 5%.

With `CCOc1ccccc1N1CCN(C(=O)c2cc(C)c(OC)c(C)c2)CC1`, in assay [1], the EC50 was > 1 µM. The 50% cytotoxic concentration (CC50) in assay [2] was < 10 µM. Further, the inhibition in assay [3] came to 0%.

In assay [3], `CCNc1cccc(N2CCN(C(=O)c3ccc4[nH]ccc4c3)CC2)n1` displayed an inhibition of 0%.

Regarding `CCNc1cccnc1N1CCN(C(=O)c2ccc3[nH]ccc3c2)CC1`, the EC50 in assay [1] was ~10 µM. Moreover, the CC50 in assay [2] was > 100 µM. The inhibition in assay [3] turned out to be 45%.

As to `COc1c(C)cc(C(=O)N2CCN(c3ccccn3)CC2)cc1C`, the EC50 in assay [1] was > 10 µM. Moreover, the CC50 in assay [2] was > 100 µM. The inhibition in assay [3] came out at 5%.

As to `CCOc1ccccc1N1CCN(C(=O)c2cc3ccccc3[nH]2)CC1`, in assay [1], the EC50 is > 1 µM. Also, in assay [2], the CC50 was < 10 µM. The inhibition in assay [3] turned out to be 76%.

Consider `CC(C)(C)NC(=O)c1cccnc1N1CCN(C(=O)c2cc3ccccc3[nH]2)CC1`, for which, in assay [3], the inhibition is 50%.

In assay [3], `CCNc1cccnc1N1CCN(C(=O)c2cnc3ccccc3c2)CC1` registered an inhibition of 14%.

For `COc1ccccc1N1CCN(C(=O)c2cc3ccccc3[nH]2)CC1`, the inhibition in assay [3] was 33%.

As for `CCNc1cccnc1N1CCN(C(=O)c2cccc3cc[nH]c23)CC1`, the EC50 in assay [1] was 1 µM. In assay [2], the cytotoxic concentration (CC50) was > 100 µM. Further, the inhibition in assay [3] was 87%.

Turning to `CCC(=O)c1cccnc1N1CCN(C(=O)c2cc3ccccc3[nH]2)CC1`, in assay [3], the inhibition worked out at 40%.

As for `COc1c(C)cc(CN2CCN(c3ncccn3)CC2)cc1C`, the inhibition in assay [3] turned out to be 0%.

Compound `CCCNc1cccnc1N1CCN(Cc2cc(C)c(OC)c(C)c2)CC1` registered an inhibition in assay [3] of 60%.

On to `CCNc1cccnc1N1CCN(Cc2cc3ccccc3[nH]2)CC1`, for which, in assay [1], the EC50 amounted to 1 µM. In assay [3], this compound came in with an inhibition of 64%.

`CC(C)Nc1cnnc(N2CCN(C(=O)c3ccc4[nH]ccc4c3)CC2)c1` yielded an inhibition in assay [3] of 39%.

`CC(C)(C)C(=O)c1cccnc1N1CCN(C(=O)c2cc3ccccc3[nH]2)CC1`: the inhibition in assay [3] was determined as 58%.

In assay [3], `CCNc1cccnc1N1CCN(C(=O)c2nc3ccccc3s2)CC1` yielded an inhibition of 0%.

Turning to `COc1c(C)cc(CN2CCN(c3ccccn3)CC2)cc1C`, the EC50 in assay [1] was > 10 µM. The half-maximal cytotoxic concentration (CC50) in assay [2] was > 100 µM. This compound also showed an inhibition in assay [3] of 0%.

Consider `COc1c(C)cc(C(=O)N2CCN(c3ncccc3NC(C)C)CC2)cc1C`, for which, in assay [1], the EC50 is 0.1 µM. For the same compound, the CC50 in assay [2] is > 10 µM. Further, in assay [3], the inhibition stood at 78%.

`CCNc1cccnc1N1CCN(C(=O)c2ccc3ccccc3n2)CC1` yielded an inhibition in assay [3] of 0%.

In turn, `CC(C)Nc1ccc(N2CCN(C(=O)c3ccc4[nH]ccc4c3)CC2)nc1` showed an inhibition in assay [3] of 0%.
